An excerpt weighted towards active compounds, which were near 2.7% of everything screened.
Yeast growth inh: growth inhibitors of yeast BB579 in restrictive medium, primary screen, yeast lifespan-shortening project, S. cerevisiae | OD615, 48 h | inhibition, % at 10 µM | 140,000 tested, 0.51% active | AID 804, 2007;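 active means inhibition above a set limit, 3 SD over the mean compound inhibition, cut at about 44% in these data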
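System: Saccharomyces cerevisiae DeaD strain BB579, replicative lifespan model yeast | Buffer or medium: Restrictive glucose-based CSMM-D medium | Times: 4 h preincubation and 48 h exposure at 30 °C | Detection: OD615 turbidity measurement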
Yeast lifespan up: compounds extending yeast replicative lifespan, primary screen, S. cerevisiae, OD615 | S. cerevisiae growth with nicotinamide; deaD strain in restrictive glucose medium | inhibition of the nicotinamide effect, % at 10 µM | 130,000 tested, 0.68% active | AID 775, 2007;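 active means inhibition above a set limit, placed 3 SD over the median of all compounds, cut at about 26% in these data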
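Test system – modified budding yeast, DeaD strain · Compound – single dose 10 µM compound, 0.25% DMSO · Times – culture preincubation 4 h, compound exposure 48 h, both 30 °C · Detection – optical density (absorbance) at 615 nm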
SDO1 yeast rescue: growth rescue of sdo1-depleted yeast, primary screen, S. cerevisiae, bone marrow failure model. S. cerevisiae sdo1-depleted JHY4D growth rescue, OD600 30 h; hits give high values; pdr5 snq2 efflux-pump mutant strain. z-score at 10 µM. 140,000 tested, 0.21% active. AID 817, 2007;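 active means z-score above 3 at both the 24 hr and the 30 hr optical density reads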
RAM inhibit: inhibitors of the yeast RAM network, primary screen, dse1pr::URA3 reporter, 5-FOA selection | S. cerevisiae dse1pr::URA3 reporter, 5-FOA growth OD615, 2 d; analog-sensitive cbk1-as2 kinase mutant strain | inhibition, % at 50 µM | 190,000 tested, 1.8% active | AID 868, 2007;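 active means inhibition above a set limit, 3 SD over mean compound inhibition, cut at about 8.4% in these data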;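 further: inhibition rescues growth on 5-FOA so higher OD means more RAM inhibition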
Each line names hits and unclear results; the compound was inactive in the other large screens.

Cn1c(-c2ccc(Br)cc2)cnc1NCc1cccnc1	Yeast lifespan up 42
Cc1c(NC2=C(Cl)C(=O)N(c3ccccc3Cl)C2=O)c(=O)n(-c2ccccc2)n1C	none
Cc1nn(-c2ccc([N+](=O)[O-])cc2)c2c1C(c1cccc(Br)c1)N1C(=N2)C(=O)Nc2ccccc21 (stereo not given)	RAM inhibit 10
CCN1CCN(C(=S)Nc2ccc3nc4n(c(=O)c3c2)CCCCC4)CC1	none (no result: Yeast growth inh, Yeast lifespan up, SDO1 yeast rescue)
O=C(Nc1scc(-c2ccccc2)c1C(=O)O)c1ccco1	Yeast lifespan up 42
Cc1cccc(NC(=O)C2CCCN2C(=O)NC2CCCCC2)c1 (stereo not given)	none (no result: Yeast growth inh, Yeast lifespan up, SDO1 yeast rescue)
Cc1ccc(S(=O)(=O)NC(C(=O)O)c2ccccc2)cc1 (stereo not given)	none (no result: Yeast growth inh, Yeast lifespan up, SDO1 yeast rescue)
Cc1noc2ncnc(Sc3ccccc3Cl)c12	Yeast growth inh 61
Cn1nc(OC(=O)Nc2cccc(Cl)c2)cc1C(F)(F)F	none
CCCCOCCCNC(=O)c1ccc(NC(C)=O)cc1	RAM inhibit 9.3
Brc1ccc(CSc2ccc3nnc(-c4cccnc4)n3n2)cc1	RAM inhibit 10 (no result: Yeast growth inh, Yeast lifespan up, SDO1 yeast rescue)
CN1CCS/C1=C/C=C1/SC(=S)N(Cc2ccccc2)C1=O	RAM inhibit 9.6
CCOc1ccc(C(=O)CC(=O)C(=O)NCCc2ccc(OC)c(OC)c2)cc1	none
COc1ccccc1N1CC(C(=O)Nc2nnc(SCc3ccccn3)s2)CC1=O (stereo not given)	Yeast lifespan up 30
COc1cccc(NC(=S)NN=C2CCCCCC2)c1	none (no result: Yeast growth inh, Yeast lifespan up, SDO1 yeast rescue)
CC[C@@H](C(=O)n1nc(C)cc1C)[C@H](NS(=O)(=O)c1ccc(C)cc1)c1ccccc1	RAM inhibit 10.0
O=C(NC(=S)NNC(=O)c1cccs1)c1ccco1	Yeast lifespan up 29
CCOC(=O)c1c(/N=C/c2cc([N+](=O)[O-])ccc2O)sc(C)c1C	Yeast growth inh 61.4
COc1ccc(-n2c(Cc3cccn3C)nnc2SCC(=O)Nc2ccc(Cl)cc2)cc1	none
CC1CC(=O)c2c(cc3c(-c4c(O)cc(O)c5c(O)c6c(cc45)OC(C)CC6=O)c(O)cc(O)c3c2O)O1 (stereo not given)	RAM inhibit 9.4 (no result: Yeast growth inh, Yeast lifespan up, SDO1 yeast rescue)
C=CCc1c(C)c(C#N)c2nc3ccccc3n2c1NCCN(C)C	Yeast growth inh 56.6
Cc1ccc(C(=O)O)cc1N=Cc1cc(Br)cc(Br)c1O	Yeast growth inh 89.6
Cc1ccc2cn[nH]c2c1[N+](=O)[O-]	none (no result: Yeast growth inh, Yeast lifespan up, SDO1 yeast rescue)
COc1cc(/C=C2\C(=O)ON=C2c2ccccc2)cc(OC)c1OC	Yeast growth inh 48
N/C(=N\N=C\c1ccc2c(c1)OCO2)SC1CC(=O)N(c2ccc(C(=O)O)cc2)C1=O (stereo not given)	RAM inhibit 8.6 (no result: Yeast growth inh, Yeast lifespan up, SDO1 yeast rescue)
N#C/C(=C\c1ccc(-c2ccccc2)cc1)c1nc(-c2ccco2)cs1	RAM inhibit 8.4
CCOC(=O)c1cc(CC)sc1NC(=O)C(c1ccccc1)c1ccccc1	RAM inhibit 9.3
N#CCCn1cc(C(=O)Nc2ccc(C(=O)O)cc2)c(-c2ccc([N+](=O)[O-])cc2)n1	RAM inhibit 8.8 (no result: Yeast growth inh, Yeast lifespan up, SDO1 yeast rescue)
Brc1ccc(CSc2ccc3nnc(-c4ccccn4)n3n2)cc1	RAM inhibit 9.9 (no result: Yeast growth inh, Yeast lifespan up, SDO1 yeast rescue)
CCOC(=O)c1c(/N=C/c2cc(OC)cc([N+](=O)[O-])c2O)sc(C)c1C	RAM inhibit 9.5
c1ccc(N(c2ccccc2)c2nc(-n3ccnc3)nc(-n3ccnc3)n2)cc1	Yeast growth inh 91.8
O=C(CSc1nnc(SCc2ccccc2)s1)N/N=C/c1c(Cl)cccc1Cl	RAM inhibit 10
O=C(CN1C(=O)c2ccccc2C1=O)NCC1CCCO1 (stereo not given)	none
CC(C)Oc1cccc(C(=O)NC(=S)NCc2cccnc2)c1	none
CCOC(=O)/C(C#N)=C1\Nc2ccccc2N=C1N(CC(C)C)CC(C)C	RAM inhibit 8.9
NS(=O)(=O)c1ccc(NC(=S)Nc2nn(Cc3ccc(Cl)cc3Cl)cc2Cl)cc1	none
COc1ccc(N(CC(=O)Nc2cccc(N(C)S(C)(=O)=O)c2)S(=O)(=O)c2ccc(C)cc2)cc1	none (no result: Yeast growth inh, Yeast lifespan up, SDO1 yeast rescue)
CCOc1ccccc1NC(=O)COC(=O)Cc1ccc(-c2ccccc2)cc1	none
CCC(C)(C(=O)NC1CCCC1)N(C(=O)Cc1cccs1)c1c(C)n(C)n(-c2ccccc2)c1=O (stereo not given)	none (no result: Yeast growth inh, Yeast lifespan up, SDO1 yeast rescue)
COc1ccccc1NS(=O)(=O)c1cccc(C(=O)OCC(=O)Nc2cc(C)on2)c1	none
O=S(=O)(NNc1ccc(Cl)nn1)c1ccc(F)cc1	none
C=CCNC(=O)c1c(Br)cnn1-c1ccc(C)cc1	none (no result: Yeast growth inh, Yeast lifespan up, SDO1 yeast rescue)
CCOc1cc(CNc2nn[nH]n2)ccc1OCC(=O)NC(C)(C)C	none (no result: Yeast growth inh, Yeast lifespan up, SDO1 yeast rescue)
C=CCOc1ccc2c(c1)c(S(=O)(=O)c1ccc(C)cc1)cn2COC	RAM inhibit 9.9
COCCCNC(CC(=O)Nc1ccc(OC)cc1OC)C(=O)O (stereo not given)	Yeast lifespan up 101
COC(=O)C1=C(C)Nc2c(c(=O)n(C)c(=O)n2C)C1c1ccc(Cl)cc1 (stereo not given)	none
COc1ncnc2c1oc1nc(C(C)C)c3c(c12)CC(C)(C)OC3	none
COc1ccc(C)cc1NC(=O)Cn1cnc2sc(C)c(S(=O)(=O)N3CCOCC3)c2c1=O	none
CCCCOc1ccc(NC(=O)CCSc2nccn2C)cc1	none (no result: Yeast growth inh, Yeast lifespan up, SDO1 yeast rescue)
CCCC(=O)Nc1ccc(C(=O)NNC(=S)NC(=O)c2cccs2)cc1	none
O=C(O)CCC(=O)Nc1sc2c(c1C(=O)Nc1cccc3ccccc13)CCCCC2	Yeast lifespan up 30
CCOC(=O)C1(CCc2ccccc2)CCN(C(=O)c2cc(C)nc(C)n2)CC1	none (no result: Yeast growth inh, Yeast lifespan up, SDO1 yeast rescue)
COc1cc(/C=N/N(C)c2ccccc2)cc(Cl)c1O	Yeast growth inh 100
CC[C@H](C)[C@@H](NC(=O)O[C@@H]1C(=O)c2cc(OC)ccc2O[C@H]1c1ccc(OC)c(Br)c1)C(=O)OC	none
O=c1cc(-c2ccccc2)nc(SCc2ccccc2F)[nH]1	RAM inhibit 9.3 (no result: Yeast growth inh, Yeast lifespan up, SDO1 yeast rescue)
COc1ccccc1NC(=S)N(Cc1ccco1)Cc1cc2cc(C)c(C)cc2[nH]c1=O	RAM inhibit 9.5
COc1ccc(C(CC(=O)NCc2ccccc2)Sc2n[nH]c(-c3ccc(Cl)cc3)n2)cc1 (stereo not given)	RAM inhibit 8.7
Cc1ccc(NCc2n[nH]c(=S)n2-c2ccccc2)c(C)c1	none (no result: Yeast growth inh, Yeast lifespan up, SDO1 yeast rescue)
CC(C)c1ccc(N2CC(C)(C)C2=O)cc1	none (no result: Yeast growth inh, Yeast lifespan up, SDO1 yeast rescue)
CCn1ccc(C(=O)Nc2ccc(S(=O)(=O)Nc3ccccc3OC)cc2)n1	Yeast lifespan up 67
O=C(OCn1ncc(Cl)c(Cl)c1=O)c1ccc(F)cc1	Yeast growth inh 45
COc1ccc(/C(=N\O)c2ncc(C(F)(F)F)cc2Cl)cc1	none
O=C(NCCCNCc1ccccc1)c1ccncc1	none
CC(=O)NC(=S)Nc1cccc(S(=O)(=O)NC2=NCCC2)c1	none
Cc1ccc(S(=O)(=O)/N=C(/NC(=S)Nc2ccccc2)c2ccccc2)cc1	none
CCOC12NC(=O)CC(=O)N1C(c1ccccc1)=CS2 (stereo not given)	RAM inhibit 9.9
CCOC(=O)c1c(NC(=O)c2cccs2)sc(C)c1CC	RAM inhibit 11
